One assay deals with MRC5. Kind of assay: Cytotoxicity against human MRC5 cells after 72 hrs by MTT assay. The class given is cell-based. To be noted: MRC5, 72 h. In outline:
(§1)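 Cells seeded at 50,000 cells/mL and treated one day later for 3 days with compound at 0 up to 100 µM, with DMSO at 1% final. Untreated cells served as controls. Growth was read by MTT reduction, in sextuplicate. IC50 is the concentration giving 50% growth reduction. Media: AGS in Ham F-12; MRC-5, SK-MES-1 and J82 in MEM; all with 10% FBS at 37 °C and 5% CO2.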
(Tetrazolium assays rely on reduction of a dye to a coloured formazan, in cell work by metabolically active cells.)

A further assay concerns AGS. Kind of assay: Antitumor against human AGS cells after 72 hrs by MTT assay. It counts as functional, cell-based. In outline: as §1
A further assay deals with SK-MES-1. Kind of assay: Antitumor against human SK-MES1 cells after 72 hrs by MTT assay. To be noted: SK-MES-1, 72 h. It counts as functional, cell-based. In outline: as §1
The subject of another assay is HL-60. Kind of assay: Antitumor against human HL60 cells after 72 hrs by MTT assay. To be noted: HL-60, 72 h. The class given is functional, cell-based. The procedure, abridged: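 HL-60 leukemia cells kept in RPMI with 1 mM pyruvate and 10% heat-inactivated FBS at 37 °C and 5% CO2. They were plated at 50,000 cells/mL and exposed from day 1 for 3 days to compound at 0 up to 100 µM, with DMSO at 1% final. Untreated cells served as controls. Readout was MTT reduction in sextuplicate. IC50 is 50% growth reduction.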

For a further assay, the system named is J82. Kind of assay: Antitumor against human J82 cells after 72 hrs by MTT assay. The class given is functional, cell-based. To be noted: J82, 72 h. The procedure, abridged:
as §1

For `O=C1C(Cl)=C(OCCOCCOC2=C(Cl)C(=O)c3ccccc3C2=O)C(=O)c2ccccc21`, the IC50 came out at 7.3 µM with MRC5; 11 µM in the assay with AGS; 16.1 µM in the assay on SK-MES-1; 1.9 µM in the assay with HL-60; 26.6 µM in the assay on J82.

In the case of `O=C1C(Cl)=C(OCCOCCOCCOCCOC2=C(Cl)C(=O)c3ccccc3C2=O)C(=O)c2ccccc21`, the IC50 with MRC5 amounted to 55.8 µM; in the assay on AGS it was 54.8 µM; in the assay on SK-MES-1 it was 12.2 µM; in the assay on HL-60, 89.5 µM; in the assay on J82 it was 33.9 µM.

Regarding `COCCOC1=C(Cl)C(=O)c2ccccc2C1=O`, the IC50 with MRC5 was found to be 3.5 µM; in the assay with AGS, 9.9 µM; with SK-MES-1, 16.7 µM; with HL-60, 1.7 µM; with J82, 19.4 µM.

On to `O=C1C2=C(OCCOCCOCCO2)C(=O)c2ccccc21`, for which the IC50 with MRC5 was found to be 10.1 µM; in the assay with AGS, 17.5 µM; with SK-MES-1, 7.9 µM; in the assay with HL-60, 2.6 µM; in the assay on J82, 19.8 µM.

As for `O=C1C2=C(OCCOCCO2)C(=O)c2ccccc21`, the IC50 in the assay with MRC5 came to 95.2 µM; with AGS, 63.2 µM; in the assay with SK-MES-1, 16.4 µM; in the assay on HL-60 it was 21.4 µM; in the assay with J82 it was 39.6 µM.

Regarding `O=C1C2=C(OCCO2)C(=O)c2ccccc21`, the IC50 with MRC5 was 22.9 µM; in the assay with AGS it was 19.5 µM; in the assay on SK-MES-1, 8.3 µM; with HL-60, 20.1 µM; in the assay with J82, 22.3 µM.

`O=C1C(Cl)=C(OCCOCCOCCOC2=C(Cl)C(=O)c3ccccc3C2=O)C(=O)c2ccccc21`: the IC50 in the assay on MRC5 came to 4 µM; in the assay on AGS it was 5.2 µM; in the assay on SK-MES-1, 7.1 µM; in the assay on HL-60, 1.3 µM; in the assay with J82, 8.6 µM.

In the case of `COC1=C(Cl)C(=O)c2ccccc2C1=O`, the concentration for half-maximal inhibition (IC50) in the assay with MRC5 came out at 3.5 µM; in the assay with AGS it was 9.1 µM; with SK-MES-1, 11.5 µM; in the assay with HL-60, 1.8 µM; in the assay on J82 it was 10.1 µM.

Regarding `COC1=C(OC)C(=O)c2ccccc2C1=O`, the IC50 with MRC5 was found to be 7.2 µM; with AGS, 9.1 µM; in the assay on SK-MES-1 it was 5.3 µM; with HL-60 it was 8.9 µM; in the assay with J82, 16.1 µM.

As for `COc1cc([C@@H]2c3cc4c(cc3[C@@H](O[C@@H]3O[C@@H]5CO[C@@H](C)O[C@H]5[C@H](O)[C@H]3O)[C@H]3COC(=O)[C@H]23)OCO4)cc(OC)c1O` [ETOPOSIDE], the IC50 is 3.9 µM in the assay on MRC5; 0.36 µM in the assay on AGS; 2.5 µM with SK-MES-1; 0.8 µM with HL-60; 2.8 µM with J82.

A word on the IC50: it is the midpoint of a concentration-inhibition curve. Low values mean greater potency in that assay, high ones weaker potency in that assay.

The values are drawn from ChEMBL document CHEMBL1142417, “Studies on quinones. Part 43: Synthesis and cytotoxic evaluation of polyoxyethylene-containing 1,4-naphthoquinones” (Bioorg Med Chem, 2008).
